# RAM inhibit = inhibitors of the yeast RAM network. 1.8% of 190,000 active. inhibition, % at 50 µM. S. cerevisiae dse1pr::URA3 reporter, 5-FOA growth OD615, 2 d; analog-sensitive cbk1-as2 kinase mutant strain;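 active = inhibition above a set limit, 3 SD over mean compound inhibition, cut at about 8.4% in these data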;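 also: 0% = DMSO-only wells with no growth and 100% = 10 µM 1-NA-PP1 full growth; inhibition rescues growth on 5-FOA so higher OD means more RAM inhibition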
# Yeast lifespan up = yeast lifespan extension; S. cerevisiae growth with nicotinamide, OD615; deaD strain in restrictive glucose medium; inhibition of the nicotinamide effect, % at 10 µM; 0.68% of 130,000 active; AID 775;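 active = inhibition above a set limit, placed 3 SD over the median of all compounds, cut at about 26% in these data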;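 also: 0% = nicotinamide-treated wells and 100% = cells grown without nicotinamide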
#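 System: DeaD-strain S. cerevisiae / Buffer or medium: CSMM-D, restrictive glucose (dextrose) synthetic minimal medium / Probe or stimulus: nicotinamide, 1.5 mM, co-present with compound / Compound: one concentration, 10 µM, DMSO 0.25% / Incubation: 48 h compound exposure at 30 °C, humidified / Technique: optical density (absorbance) at 615 nm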
# Yeast growth inh = yeast BB579 growth reduction in restrictive medium | S. cerevisiae BB579 growth, OD615, 48 h | inhibition, % at 10 µM | 0.51% of 140,000 active;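 active = inhibition above a set limit, 3 SD over the mean compound inhibition, cut at about 44% in these data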
#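 Test system: S. cerevisiae DeaD strain BB579 yeast; Medium: restrictive CSMM-D medium; Compound: one dose, 10 µM compound with 0.25% DMSO; Incubation: 4 h cell preincubation, 48 h compound exposure, 30 °C humidified; Signal: OD at 615 nm; Benchmarks: amphotericin B at 10 µg/mL as positive control.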
# * marks the source's active call; other numbers are inactive results; . = not tested or not shown. Most compounds without a hit are left out; they make up all but 2.6% or so of the library.
SMILES,RAM inhibit,Yeast lifespan up,Yeast growth inh
Cc1ccc(-n2c(Cl)c(Cl)nc(Cl)c2=O)cc1,0,-9,100*
COc1ccccc1NC(=S)NC(=O)c1c(-c2ccccc2Cl)noc1C,6,.,.
Cc1ccc(C(OCC(C)(C)C[N+](C)(C)C)c2ccccc2)cc1 (stereo unspecified),2,.,.
O=C(/C=C/c1ccc(O)cc1)c1ccc(O)cc1O,1,-3,-40
O=C(Nc1cc([N+](=O)[O-])ccc1Cl)C(Sc1ccccc1)c1ccccc1 (stereo unspecified),5,9,-10
Cc1ccc(S(=O)(=O)Nc2ccc(N=Nc3ccc(O)cc3)cc2)cc1,11*,-5,-17
CSc1ccc(S(=O)(=O)Nc2ccc(S(=O)(=O)Nc3ccc(C)cc3)cc2)cc1,8,0,-36
CN1CCN(c2ccc(-c3ccnn3C(=O)Nc3cccc(C(F)(F)F)c3)cc2)CC1,0,.,.
O=[N+]([O-])c1cc(/C=N/Nc2nc3ccccc3[nH]2)c(O)cc1O,2,-3,-15
c1ccc(Nc2nc(-c3ccccn3)cs2)cc1,1,-9,29
O=C(Nc1cccc([N+](=O)[O-])c1)Nc1cccs1,0,.,.
COC(=O)c1sc2cc([N+](=O)[O-])cc(SCC(C)C)c2c1N,11*,7,-51
CC1=CN2C(=N)/C(=C/c3ccco3)C(=O)N=C2S1,4,-6,-26
CC(C)(C)n1nnnc1C(c1ccc(C(F)(F)F)cc1)N(Cc1ccccc1)Cc1ccco1 (stereo unspecified),11*,-8,-18
CCn1c(SCC(=O)Nc2oc(-c3ccccc3)c(-c3ccccc3)c2C#N)nnc1-c1ccco1,8.8*,-13,-26
Cc1nn(C)c(C(=O)NN)c1Cl,0,.,.
O=C(Nc1cccc(S(=O)(=O)N2CCCCC2)c1)c1ccc(S(=O)(=O)C(F)F)cc1,4,.,.
CC(C)(C)OC(=O)CC[C@@H](C(=O)N1CCN(C(=O)OC(C)(C)C)CC1)n1cc(C(CO)NC(=O)OC(C)(C)C)nn1 (stereo partly specified),0,.,.
O=C(COC(=O)/C=C/c1ccco1)NCc1ccc2c(c1)OCO2,3,.,.
Cc1ccc(NC(=O)CN2CCC(NC(=O)Cc3ccccc3)CC2)cc1C,0,-17,-47
CC(C)(c1ccccc1)c1ccc(OCCn2cnc3ccccc3c2=O)cc1,8.7*,3,-33
Cc1ccc(-n2nnc3c(=O)n(CC(=O)N4CCCC4)cnc32)cc1,0,-13,-41
CCN(C(=O)Cn1cnc2cc([N+](=O)[O-])ccc2c1=O)C1CCS(=O)(=O)C1 (stereo unspecified),0,.,.
Cc1ccc(Cl)cc1NC(=O)Nc1cccs1,1,.,.
NC(=O)[C@@H]1CCCNc2c(I)cc([N+](=O)[O-])cc2C(=O)N[C@@H](CO)C(=O)NCC(=O)N1,0,2,-26
SMILES,RAM inhibit,Yeast lifespan up,Yeast growth inh
CCCCCCCCCS(=O)(=O)N/N=C/c1cccc([N+](=O)[O-])c1,8.7*,-3,-6
CCCCCSc1nc2c(c(=O)[nH]c(=O)n2C)n1C(C)C,2,-5,-20
NC(N)=Nc1nc(C2COc3ccccc3O2)cs1 (stereo unspecified),1,0,-24
O=C(COC(=O)c1ccc(CNS(=O)(=O)c2ccc(F)c(Cl)c2)cc1)NCC1CCCCC1,9.0*,5,-40
NNC(=O)c1cccc(COc2cccc(Br)c2)c1,0,-20,-8
Cc1ccc(S(=O)(=O)N2CCCOC2CNC(=O)C(=O)NCc2ccncc2)cc1 (stereo unspecified),0,-2,6
CN(C[C@H](Cc1ccccc1)N(C[C@H](c1ccccc1)N(CCc1ccccc1)N=O)N=O)N=O,8.8*,.,.
CCN1CCN(c2cc(C)c3cc(NC(=S)N4CCCC(C)C4)ccc3n2)CC1 (stereo unspecified),2,.,.
COc1ccc(N(CC(=O)NCCSCc2ccco2)S(=O)(=O)c2ccccc2)cc1,9.3*,.,.
COc1ccc(CCNC(=O)CSc2nc(-c3ccco3)cc(C(F)(F)F)n2)cc1,5,1,-7
c1ccc(-c2nc(CSc3nnc(-c4cccs4)o3)cs2)cc1,9.9*,-9,-44
COC(=O)c1sc2ncn(-n3c(C)ccc3C)c(=O)c2c1C,1,85*,-73
C=CCNC(=O)c1onc(CSc2ccc(F)cc2)c1C(=O)NCCOC,0,-11,-43
Cc1cccc(/C=c2\s/c(=C\C(=O)C(C)(C)C)[nH]c2=O)c1,5,-5,-59
COC(=O)c1oc2ccccc2c1NC(=O)/C=C/C(=O)O,-1,.,.
COC(=O)/C(=C\c1ccc2c(c1)c1ccccc1n2C)NC(=O)c1ccccc1,8.6*,0,-12
COC(=O)c1ccc(Cl)c(NC(=O)CN2CCN(C)CC2)c1,1,-6,12
CCOC(=O)CSc1nc(C)c2cc(OC)ccc2n1,3,-20,-55
COc1cc(C2C3=C(CCCC3=O)Nc3[nH]n(-c4ccccc4)c(=O)c32)ccc1OC(C)=O (stereo unspecified),-1,.,.
O=c1c2c([N+](=O)[O-])cc([N+](=O)[O-])cc2sn1-c1ccc(Br)cc1,2,-5,45*
COc1cc(OC)cc(-n2nnnc2SCC(=O)N2CCCc3ccccc32)c1,8.9*,-33,-22
C=CCNC(=O)C1(c2ccccc2)CC1(Cl)Cl (stereo unspecified),1,4,-34
Oc1ccccc1/C=N/n1c2ccccc2c2ccccc21,9.7*,-19,-14
CCCc1ccc(Oc2cn[nH]c2-c2ccc(O)c(C)c2O)cc1,0,-15,100*
CCN(CC)S(=O)(=O)c1cc(C(=O)OCC(=O)Nc2c(F)cccc2F)ccc1F,1,1,-3
SMILES,RAM inhibit,Yeast lifespan up,Yeast growth inh
O=C(O)C(Cc1ccccc1)N1C(=O)/C(=C/c2ccccc2)SC1=S (stereo unspecified),5,33*,-36
Fc1ccc(CSc2ncnc3scc(-c4ccccc4)c23)cc1,10*,4,-32
O=C(COc1ccccc1)NCCc1cn2ccsc2n1,-1,-11,10
COc1ccccc1NC(=O)COC(=O)/C=C/c1ccccc1[N+](=O)[O-],3,-2,-40
CCCNC(=O)CCC(NS(=O)(=O)c1ccc(C)cc1)C(=O)NCCC (stereo unspecified),2,80*,-33
CC(=O)N1CCCc2cc(S(=O)(=O)NCCC3=CCCCC3)ccc21,-1,-22,14
CCc1ccc(OCc2nnc(SCC(=O)N3CCN(c4ccccc4)CC3)o2)cc1,8.4*,.,-35
O=C(CCS(=O)(=O)Cc1ccccc1F)NCc1ccccc1Cl,2,.,.
CCOCc1c(C(=O)NC2=Nc3ccccc3NC(CC)=C2C(=O)OCC)oc2ccccc12,10*,.,.
Cc1ccc(Cl)cc1NC(=S)NCCCSC1CCCCC1,7,.,.
CCNC(=S)N1CCN(c2ccc([N+](=O)[O-])cc2)CC1,0,-15,15
Cc1nnnn1CC(=O)Nc1ccccc1[N+](=O)[O-],0,5,-24
Cc1noc(NS(=O)(=O)c2ccc(N/C=C\C(=O)c3ccc4c(c3)OCO4)cc2)c1C,8,-25,-57

# High-throughput results from PubChem.
